# Measurements collected from several papers.
# Cell line: HOP-92
# Observed: cell growth or viability
Compound,method,tested at,time,measurement,value
O=C1Nc2ccccc2C1=NNc1nnc2n1N=C(c1ccccc1)CS2,SRB,10 µM,,inhibition,36%
COc1ccc(-c2ccc(-c3ccc(C(=N)N)nc3)s2)cc1Cl,SRB,,,GI50,1630 nM
CCc1n(Cc2ccc3ccccc3n2)cc[n+]1Cc1ccc2ccccc2c1,SRB,,,TGI,671 nM
COc1ccc(-c2ccc(-c3ccc(C(=N)N)nc3)s2)cc1,SRB,,,GI50,1500 nM
O=C1NCCc2[nH]c(-c3ccncc3)cc21,,,,IC50,6400 nM
COc1ccc(C(=O)/C=C/c2cccc(Br)c2)cc1S(N)(=O)=O,SRB,,48 h,GI50,1800 nM
CCCCc1n(Cc2ccc3ccccc3n2)cc[n+]1Cc1ccc2ccccc2n1,SRB,,,TGI,3360 nM
COc1cccc(Oc2ccccc2NC(=O)CNC(=O)c2cccc3ccccc23)c1,SRB,,48 h,GI50,204 nM
COc1ccc(C(=O)/C=C/c2cccnc2)cc1S(N)(=O)=O,SRB,10 µM,,inhibition,44%
CCCc1n(Cc2ccc3ccccc3n2)cc[n+]1Cc1ccc2ccccc2n1,SRB,,,TGI,3230 nM
O=C1NC(=NCc2cccs2)S/C1=C\c1ccc2ncccc2c1,,,,IC50,6040 nM
